Measured values published in ChEMBL document CHEMBL3585281, “Antibacterial Labdane Diterpenoids from Vitex vestita” (2015).
In brackets after ≈: the same amount, converted by molar mass.

How the values were obtained:
Format in all cases: functional
[1] = test system: Enterococcus faecium; experiment: Antibacterial activity against Enterococcus faecium N507 after 18 hrs by agar dilution method; conditions: N507, 18 h
Procedure, shortened: (§1)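 Agar-dilution MIC against Gram-positive strains. Compounds in DMSO, geometric dilutions giving final 100−0.75 mg/L in Mueller Hinton agar. Strains grown 18 h at 37 °C in trypticase soy broth, diluted in sterile water, spotted by Steers inoculator (about 1000 UFC/spot). Plates incubated 18 h at 37 °C; DMSO blank; ofloxacin positive control. MIC = lowest concentration with no visible growth.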

[2] = test system: Bacillus cereus; experiment: Antibacterial activity against Bacillus cereus N190 after 18 hrs by agar dilution method; conditions: N190, 18 h; procedure, shortened: as §1
[3] = test system: Bacillus spizizenii; experiment: Antibacterial activity against Bacillus subtilis ATCC 6633 after 18 hrs by agar dilution method; conditions: ATCC 6633, 18 h; procedure, shortened: as §1
[4] = test system: Mammaliicoccus sciuri; experiment: Antibacterial activity against Staphylococcus sciuri N993 after 18 hrs by agar dilution method; conditions: N993, 18 h; procedure, shortened: as §1
[5] = test system: Staphylococcus aureus; experiment: Antibacterial activity against Staphylococcus aureus ATCC 9144 oxford after 18 hrs by agar dilution method; procedure, shortened: as §1
[6] = test system: Streptococcus agalactiae; experiment: Antibacterial activity against Streptococcus agalactiae CIP 103227 after 18 hrs by agar dilution method; conditions: ATCC 13813, 18 h; procedure, shortened: as §1
[7] = test system: Enterococcus durans; experiment: Antibacterial activity against Enterococcus durans CIP 104999 after 18 hrs by agar dilution method; conditions: CIP 104999, 18 h; procedure, shortened: as §1
[8] = test system: Staphylococcus lugdunensis; experiment: Antibacterial activity against Staphylococcus lugdunensis ATCC 43809 after 18 hrs by agar dilution method; conditions: ATCC 43809, 18 h; procedure, shortened: as §1
[9] = test system: Enterococcus faecium; experiment: Antibacterial activity against Enterococcus faecium N490 after 18 hrs by agar dilution method; conditions: N490, 18 h; procedure, shortened: as §1
[10] = test system: HCT-116; experiment: Cytotoxicity against human HCT116 cells assessed as growth inhibition at 10^-6 M after 72 hrs by MTS assay relative to control; conditions: HCT-116, 72 h, read-out: GI
Procedure, shortened: (§2)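 Cells from ATCC; HCT-116 grown in RPMI 1640 and MRC5 in DMEM, each with 10% FCS and 1% glutamine, 37 °C, 5% CO2. Seeded at 2.5 × 10^3 cells/well, cultured 24 h, then exposed to compounds at 1 and 10 μM final for 72 h. MTS read-out, absorbance 490 nm; percent index from treated/control OD490 × 100, three experiments.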

[11] = test system: Staphylococcus haemolyticus; experiment: Antibacterial activity against Staphylococcus haemolyticus CIP 8156 after 18 hrs by agar dilution method; conditions: CIP 8156, 18 h; procedure, shortened: as §1
[12] = test system: Enterococcus faecalis; experiment: Antibacterial activity against Enterococcus faecalis CIP 103214 after 18 hrs by agar dilution method; conditions: CIP 103214, 18 h; procedure, shortened: as §1
[13] = test system: Enterococcus faecalis; experiment: Antibacterial activity against Enterococcus faecalis N520 after 18 hrs by agar dilution method; conditions: N520, 18 h; procedure, shortened: as §1
[14] = test system: Staphylococcus aureus; experiment: Antibacterial activity against Staphylococcus aureus CIP 53154 after 18 hrs by agar dilution method; conditions: CIP 53154, 18 h; procedure, shortened: as §1
[15] = test system: Enterococcus faecalis; experiment: Antibacterial activity against Enterococcus faecalis CIP 104676 after 18 hrs by agar dilution method; conditions: CIP 104676, 18 h; procedure, shortened: as §1
[16] = test system: Listeria monocytogenes; experiment: Antibacterial activity against Listeria monocytogenes N836 after 18 hrs by agar dilution method; conditions: N836, 18 h; procedure, shortened: as §1
[17] = test system: HCT-116; experiment: Cytotoxicity against human HCT116 cells assessed as growth inhibition at 10^-5 M after 72 hrs by MTS assay relative to control; conditions: HCT-116, 72 h, read-out: GI; procedure, shortened: as §2
[18] = test system: Enterococcus faecium; experiment: Antibacterial activity against Enterococcus faecium CIP 103014 after 18 hrs by agar dilution method; conditions: CIP 103014, 18 h; procedure, shortened: as §1
[19] = test system: Bacillus cereus; experiment: Antibacterial activity against Bacillus cereus CIP 6624 after 18 hrs by agar dilution method; conditions: CIP 6624, 18 h; procedure, shortened: as §1
[20] = test system: Listeria monocytogenes; experiment: Antibacterial activity against Listeria monocytogenes N851 after 18 hrs by agar dilution method; conditions: N851, 18 h; procedure, shortened: as §1
[21] = test system: Enterococcus avium; experiment: Antibacterial activity against Enterococcus avium CIP 104053 after 18 hrs by agar dilution method; conditions: CIP 104053, 18 h; procedure, shortened: as §1
[22] = test system: Staphylococcus epidermidis; experiment: Antibacterial activity against Staphylococcus epidermidis CIP 53124 after 18 hrs by agar dilution method; conditions: CIP 53124, 18 h; procedure, shortened: as §1
[23] = test system: Enterococcus gallinarum; experiment: Antibacterial activity against Enterococcus gallinarum CIP 105985 after 18 hrs by agar dilution method; conditions: CIP 105985, 18 h; procedure, shortened: as §1
[24] = test system: Enterococcus faecalis; experiment: Antibacterial activity against Enterococcus faecalis N518 after 18 hrs by agar dilution method; conditions: N518, 18 h; procedure, shortened: as §1
[25] = test system: Enterococcus faecium; experiment: Antibacterial activity against Enterococcus faecium N733 after 18 hrs by agar dilution method; conditions: N733, 18 h; procedure, shortened: as §1
[26] = test system: Staphylococcus aureus; experiment: Antibacterial activity against Staphylococcus aureus CIP 7625 after 18 hrs by agar dilution method; conditions: CIP 7625, 18 h; procedure, shortened: as §1
[27] = test system: Enterococcus hirae; experiment: Antibacterial activity against Enterococcus hirae CIP 5855 after 18 hrs by agar dilution method; conditions: CIP 5855, 18 h; procedure, shortened: as §1
[28] = test system: Enterococcus gallinarum; experiment: Antibacterial activity against Enterococcus gallinarum N492 after 18 hrs by agar dilution method; conditions: N492, 18 h; procedure, shortened: as §1
[29] = test system: MRC5; experiment: Cytotoxicity against human MRC5 cells assessed as growth inhibition at 10^-5 M after 72 hrs by MTS assay relative to control; conditions: MRC5, 72 h, read-out: GI; procedure, shortened: as §2
[30] = test system: Enterococcus faecium; experiment: Antibacterial activity against Enterococcus faecium CIP 107387 after 18 hrs by agar dilution method; conditions: CIP 107387, 18 h; procedure, shortened: as §1
[31] = test system: Enterococcus casseliflavus; experiment: Antibacterial activity against Enterococcus casseliflavus CIP 103018 after 18 hrs by agar dilution method; conditions: CIP 103018, 18 h; procedure, shortened: as §1
[32] = test system: Enterococcus faecalis; experiment: Antibacterial activity against Enterococcus faecalis N491 after 18 hrs by agar dilution method; conditions: N491, 18 h; procedure, shortened: as §1
[33] = test system: Listeria monocytogenes; experiment: Antibacterial activity against Listeria monocytogenes CIP 103575 after 18 hrs by agar dilution method; conditions: CIP 103575, 18 h; procedure, shortened: as §1
[34] = test system: Listeria innocua; experiment: Antibacterial activity against Listeria innocua E044 after 18 hrs by agar dilution method; conditions: E044, 18 h; procedure, shortened: as §1
[35] = test system: Enterococcus faecium; experiment: Antibacterial activity against Enterococcus faecium N823 after 18 hrs by agar dilution method; conditions: N823, 18 h; procedure, shortened: as §1
[36] = test system: Staphylococcus aureus; experiment: Antibacterial activity against Staphylococcus aureus CIP 53156 after 18 hrs by agar dilution method; conditions: CIP 53156, 18 h; procedure, shortened: as §1
[37] = test system: Staphylococcus aureus; experiment: Antibacterial activity against Staphylococcus aureus CIP 5710 after 18 hrs by agar dilution method; conditions: CIP 5710, 18 h; procedure, shortened: as §1
[38] = test system: Bacillus cereus; experiment: Antibacterial activity against Bacillus cereus N349 after 18 hrs by agar dilution method; conditions: N349, 18 h; procedure, shortened: as §1
[39] = test system: Listeria monocytogenes; experiment: Antibacterial activity against Listeria monocytogenes N783 after 18 hrs by agar dilution method; conditions: N783, 18 h; procedure, shortened: as §1
[40] = test system: Staphylococcus aureus; experiment: Antibacterial activity against Staphylococcus aureus ATCC 25923 after 18 hrs by agar dilution method; conditions: ATCC 25923, 18 h; procedure, shortened: as §1
[41] = test system: Staphylococcus saprophyticus; experiment: Antibacterial activity against Staphylococcus saprophyticus E260 after 18 hrs by agar dilution method; conditions: E260, 18 h; procedure, shortened: as §1
[42] = test system: Staphylococcus saprophyticus; experiment: Antibacterial activity against Staphylococcus saprophyticus CIP 76125 after 18 hrs by agar dilution method; conditions: CIP 76125, 18 h; procedure, shortened: as §1
[43] = test system: Corynebacterium striatum; experiment: Antibacterial activity against Corynebacterium striatum N840 after 18 hrs by agar dilution method; conditions: N840, 18 h; procedure, shortened: as §1
[44] = test system: Staphylococcus intermedius; experiment: Antibacterial activity against Staphylococcus intermedius N987 after 18 hrs by agar dilution method; conditions: N987, 18 h; procedure, shortened: as §1
[45] = test system: Enterococcus gallinarum; experiment: Antibacterial activity against Enterococcus gallinarum N489 after 18 hrs by agar dilution method; conditions: N489, 18 h; procedure, shortened: as §1
[46] = test system: Staphylococcus aureus; experiment: Antibacterial activity against Staphylococcus aureus CRBIP 2121 after 18 hrs by agar dilution method; conditions: CRBIP 2121, 18 h; procedure, shortened: as §1
[47] = test system: Staphylococcus aureus; experiment: Antibacterial activity against Staphylococcus aureus CIP 483 after 18 hrs by agar dilution method; conditions: CIP 483, 18 h; procedure, shortened: as §1
[48] = test system: Bacillus cereus; experiment: Antibacterial activity against Bacillus cereus N258 after 18 hrs by agar dilution method; conditions: N258, 18 h; procedure, shortened: as §1
[49] = test system: Enterococcus casseliflavus; experiment: Antibacterial activity against Enterococcus casseliflavus N487 after 18 hrs by agar dilution method; conditions: N487, 18 h; procedure, shortened: as §1
[50] = test system: MRC5; experiment: Cytotoxicity against human MRC5 cells assessed as growth inhibition at 10^-6 M after 72 hrs by MTS assay relative to control; conditions: MRC5, 72 h, read-out: GI; procedure, shortened: as §2

MIC [1]: 96 µM (≈ 32.1 µg/mL) | MIC [2]: 6 µM (≈ 2.01 µg/mL) | MIC [3]: 6 µM (≈ 2.01 µg/mL) | MIC [4]: 48 µM (≈ 16.1 µg/mL) | MIC [5]: 24 µM (≈ 8.03 µg/mL) | MIC [6]: 12 µM (≈ 4.01 µg/mL) | MIC [7]: 24 µM (≈ 8.03 µg/mL) | MIC [8]: 24 µM (≈ 8.03 µg/mL) | MIC [9]: 48 µM (≈ 16.1 µg/mL) | MIC [12]: 96 µM (≈ 32.1 µg/mL) | MIC [13]: 48 µM (≈ 16.1 µg/mL) | MIC [14]: 24 µM (≈ 8.03 µg/mL) | MIC [15]: 24 µM (≈ 8.03 µg/mL) | MIC [16]: 24 µM (≈ 8.03 µg/mL) | MIC [18]: 96 µM (≈ 32.1 µg/mL) | MIC [19]: 12 µM (≈ 4.01 µg/mL) | MIC [20]: 48 µM (≈ 16.1 µg/mL) | MIC [21]: 48 µM (≈ 16.1 µg/mL) | MIC [22]: 12 µM (≈ 4.01 µg/mL) | MIC [23]: 96 µM (≈ 32.1 µg/mL) | MIC [24]: 96 µM (≈ 32.1 µg/mL) | MIC [25]: 96 µM (≈ 32.1 µg/mL) | MIC [26]: 24 µM (≈ 8.03 µg/mL) | MIC [27]: 96 µM (≈ 32.1 µg/mL) | MIC [28]: 48 µM (≈ 16.1 µg/mL) | MIC [30]: 96 µM (≈ 32.1 µg/mL) | MIC [31]: 96 µM (≈ 32.1 µg/mL) | MIC [32]: 24 µM (≈ 8.03 µg/mL) | MIC [33]: 24 µM (≈ 8.03 µg/mL) | MIC [34]: 48 µM (≈ 16.1 µg/mL) | MIC [35]: 96 µM (≈ 32.1 µg/mL) | MIC [36]: 12 µM (≈ 4.01 µg/mL) | MIC [37]: 24 µM (≈ 8.03 µg/mL) | MIC [38]: 6 µM (≈ 2.01 µg/mL) | MIC [39]: 48 µM (≈ 16.1 µg/mL) | MIC [40]: 24 µM (≈ 8.03 µg/mL) | MIC [41]: 24 µM (≈ 8.03 µg/mL) | MIC [42]: 24 µM (≈ 8.03 µg/mL) | MIC [43]: 24 µM (≈ 8.03 µg/mL) | MIC [44]: 12 µM (≈ 4.01 µg/mL) | MIC [45]: 24 µM (≈ 8.03 µg/mL) | MIC [46]: 12 µM (≈ 4.01 µg/mL) | MIC [47]: 12 µM (≈ 4.01 µg/mL) | MIC [48]: 6 µM (≈ 2.01 µg/mL) | MIC [49]: 96 µM (≈ 32.1 µg/mL)
SMILES: C=C1CC[C@H]2C(C)(C)CCC[C@]2(C)[C@H]1C[C@@H](O)C1=CC(=O)OC1O (stereo not given in full)
inhibition of growth at 1 µM [10]: 0% | MIC [11]: 6 µM (≈ 2.01 µg/mL) | inhibition of growth at 10 µM [17]: 87% | inhibition of growth at 10 µM [29]: 95% | inhibition of growth at 1 µM [50]: 22%
